Series [1] has as its target T1, Pin1 (Homo sapiens, UniProt Q13526). Nature of the series: Pin1 and substrate expression in xenograft tumors. The conditions noted are these: immunofluorescence staining, 3 weeks treatment. It is filed as in vivo, BALB/c nu/nu mice. A digest of the protocol:
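Male nude mice carried subcutaneous hind-limb HuH7 xenografts (4 × 10⁶ cells) and were treated for three weeks. Frozen tumour sections (10 μm) fixed in acetone 10 min, permeabilised and blocked with 1% Triton X-100 plus 10% donkey serum for 40 min. Primary antibodies (PIN1, Ki67) applied 24 h at 4°C, secondary 1 h at room temperature, DAPI nuclear stain.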

The next series relates to shPin1–HuH7 cells. Nature of the series: Cell viability assay. Type of series: cell-based, human. The conditions noted are these: 20 μM.
Series [2] deals with T1, Pin1. Description: Western blotting of Pin1 and its substrates in HCC cells. It is filed as cell-based. Conditions: 72 h; for Pin1 expression: 20 μM ATRA. A digest of the protocol:
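PIN1-shRNA or scrambled-shRNA HuH7 and PLC lines were made by lentiviral transduction with 1 μg/mL puromycin selection. Lysates prepared in RIPA and quantified by BCA, run on SDS-PAGE and transferred to PVDF. Blocked in 5% milk, probed with anti-Pin1 (1:3000) then HRP secondary, detected by chemiluminescence; β-actin as loading control.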
Background: A western blot detects proteins with antibodies after separation by electrophoresis.

For a further series, the system named is PLC cells. Nature of the series: Cell viability assay. Conditions: 0 to 40 μM ATRA; 24 h, 48 h, 72 h. Type of series: cell-based, human. A digest of the protocol:
(§1)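 Seeded in 96-well plates at 3000 (HuH7) or 6000 (PLC) cells/well in DMEM or MEM with 10% FBS and cultured overnight. Treated with blank PLLA particles, free drug or drug-loaded PLLA particles; untreated control. MTT (5 mg/mL stock) added for 3 h, formazan dissolved in DMSO, absorbance read at 490 nm. Viability = OD sample/OD control × 100; IC50 calculated from inhibition rates.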

The test system of series [3] is HuH7 cells. Nature of the series: Cell cycle and apoptosis analysis. Conditions: 10 μM and 20 μM ATRA, 72 h. It is filed as cell-based, human. A digest of the protocol: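 HuH7 seeded at 0.9 × 10⁴ cells/cm², cultured overnight, then given blank PLLA particles (0.25 mg/mL), free drug (10 and 20 μM) or drug-loaded PLLA particles (10 and 20 μM drug) for 72 h; untreated cells as control. Trypsinised cells fixed in 70% ethanol (4°C, 2 h), stained with propidium iodide (30 min, 37°C, dark) using a kit, then analysed by flow cytometry.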

The conditions of series [4]: under physiological conditions ref 41; cited from earlier work.
The test system of series [5] is HuH7 cells. Nature of the series: Focus formation assay. It is filed as cell-based, human. The conditions noted are these: 72 h treatment, then 10~14 days; vs control cells. A digest of the protocol: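 HuH7 seeded at 500 or 2000 cells/well in 12- or 6-well plates, cultured overnight, then treated 72 h with blank PLLA particles, free drug or drug-loaded PLLA particles. Medium then replaced and cells grown 10~14 days. Fixed and stained with 0.5% methylene blue in methanol; colonies above 50 cells counted. Focus area given as % of untreated control; triplicates.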

Series [6] relates to normal human liver L-02 cells. Nature of the series: Cell viability assay. It is filed as cell-based. The conditions noted are these: even at 20 μM.
The next series concerns shV–PLC cells. Description: Cell viability assay. It is filed as cell-based, human. The conditions noted are these: 20 μM; 24 h, 48 h, 72 h. A digest of the protocol:
(§2)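 Stable lines made by lentiviral pLKO.1 shRNA (PIN1 or scrambled) produced in 293T with pVSVG, pREV and pMDL helpers. PLC cells were infected, selected with 1 μg/mL puromycin and checked by Western blot. Viability read by MTT: 3 h incubation, DMSO solubilisation, 490 nm, expressed as OD sample/OD control × 100.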

Series [7] can be described thus: Weight of mice in xenograft experiment. It is filed as in vivo, BALB/c nu/nu mice. The conditions noted are these: 3 weeks treatment. A digest of the protocol:
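Male BALB/c nu/nu mice bore subcutaneous hind-limb HuH7 xenografts (4 × 10⁶ cells) and were randomised at about 50 mm³. Groups received saline, free drug (ethanol diluted in corn oil), blank PLLA particles, slow-release pellet, or drug-loaded particles in saline. Dosing was i.p. at 15 mg/kg drug, twice weekly for three weeks. Body weight recorded weekly.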

In the next series the test system is shPin1–PLC cells. Description: Cell viability assay. It is filed as cell-based, human. Conditions: 20 μM; 24 h, 48 h, 72 h. A digest of the protocol:
as §2

For series [8], the system named is HuH7 cells. Description: Cell viability assay. Type of series: cell-based, human. Conditions: 0 to 40 μM ATRA; 24 h, 48 h, 72 h. A digest of the protocol: as §1
The next series has as its system shV–HuH7 cells. Description: Cell viability assay. Type of series: cell-based, human. Conditions: 20 μM, 72 h.

T1 sequence (Q13526 whole entry): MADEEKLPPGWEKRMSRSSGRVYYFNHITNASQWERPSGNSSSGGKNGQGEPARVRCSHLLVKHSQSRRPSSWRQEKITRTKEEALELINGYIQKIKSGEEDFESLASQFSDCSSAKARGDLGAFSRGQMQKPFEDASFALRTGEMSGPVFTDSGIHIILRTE

Consider `CC1=C(/C=C/C(C)=C/C=C/C(C)=C/C(=O)O)C(C)(C)CCC1` [ATRA, all-trans retinoic acid], for which the “Expression of Pin1 and Ki67 in tumors vs saline group” value on Pin1 [1] was “did not induce obvious changes”. Moreover, the “Decrease of cell viability” value in the series with shPin1–HuH7 cells (24 h and 48 h) is given as “did not decrease cell viability”; in the series with shPin1–PLC cells, “did not decrease cell viability”; with shV–HuH7 cells it was “approximately 36%”. In addition, the “Reduction of cell viability” value in the series on shPin1–HuH7 cells (72 h) is “about 15%”. Moreover, the “Expression of Pin1 and its substrates (β-catenin, c-JUN, NF-κB, Cyclin D1, CDK2, CDK6)” value on Pin1 [2] (HuH7 and PLC cells, 5-20 μM ATRA) is on record as “obvious dose-dependent down-regulations”. Further, the Pin1 expression entry on Pin1 [2] (shPin1–HuH7 and shPin1–PLC cells) is listed as “did not affect”; on Pin1 [2] (shV–HuH7 and shV–PLC cells), “significantly down-regulated”. The “Inhibition on PLC cell viability” value with PLC cells was “dose-dependent inhibition”. Further, in the series on HuH7 cells [3], the Apoptosis entry was “did not induce significant apoptosis”. Besides, the “Proportion of cells in G0/G1 phase” value in the series with HuH7 cells [3] is given as “significantly increased”. The “Proportion of cells in G2/M phase” value in the series on HuH7 cells [3] is “decreased”. Besides, in series [4], the Aqueous solubility (commonly the concentration that dissolves in the medium under given conditions) was 0.21 µM. Moreover, the “Number and area of foci” value in the series with HuH7 cells [5] is “significant dose-dependent reductions”. In addition, the “Inhibition on viability of L-02 cells” value in [6] was “no significant inhibition”. In addition, the “Inhibition on cell viability” value in the series with shV–PLC cells is reported as “significant time-dependent inhibition”; in the series with shV–HuH7 cells (24 h, 48 h), “very significant (p < 0.001) time-dependent inhibition”. For the same molecule, the “Weights of mice vs saline group” value in series [7] is listed as “did not induce significant changes”. In addition, the “Inhibition on HuH7 cell viability” value in the series with HuH7 cells [8] is on record as “Dose-dependent inhibition”.

Values taken from publication PMC6290999 (Journal of controlled release : official journal of the …, 2017).
